ChEMBL document CHEMBL1153403, “Design, synthesis, and evaluation of novel fluoroquinolone-aminoglycoside hybrid antibiotics” (J Med Chem, 2009)
Converted amounts (≈) assume the structure as drawn.

How the values were obtained:
[1] = test system: Escherichia coli; test: Antibacterial activity against aminoglycosides-resistant Escherichia coli XL1-blue harboring pSF815 expressing AAC(6')-APH(2'') enzyme by double-microdilution method; type: functional
[2] = test system: Escherichia coli; test: Antibacterial activity against Escherichia coli XL1-blue by double-microdilution method; type: functional
[3] = test system: Escherichia coli; test: Antibacterial activity against Escherichia coli BL21 by double-microdilution method; type: functional
[4] = test system: Escherichia coli; test: Antibacterial activity against Escherichia coli R477-100 by double-microdilution method; type: functional
[5] = test system: Escherichia coli; test: Resistance index, MIC for aminoglycosides-resistant Escherichia coli XL1-blue harboring pSF815 expressing AAC(6')-APH(2'') enzyme to MIC for Escherichia coli XL1-blue; type: functional
Procedure, shortened: (§1)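 Ratio of MIC on the plasmid-bearing resistant strain to MIC on its background strain (pETSACG1 vs BL21; pET9d or pSF815 vs XL1 blue). MICs by NCCLS double microdilution from starting concentrations of 384 and 1.5 µg/mL, in duplicate, two to four experiments.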

[6] = test system: Escherichia coli; test: Resistance index, MIC for aminoglycosides-resistant Escherichia coli XL1-blue harboring pET9d expressing APH(3')-1a enzyme to MIC for Escherichia coli XL1-blue; type: functional; procedure, shortened: as §1
[7] = test system: Escherichia coli; test: Antibacterial activity against kanamycin-resistant Escherichia coli AG100A expressing aminoglycosides resistant APH(3')-1 enzyme by double-microdilution method; type: functional
[8] = test system: Escherichia coli; test: Antibacterial activity against aminoglycosides-resistant Escherichia coli XL1-blue harboring pET9d expressing APH(3')-1a enzyme by double-microdilution method; type: functional
[9] = test system: Escherichia coli; test: Antibacterial activity against Escherichia coli ATCC 25922 by double-microdilution method; type: functional
[10] = test system: Escherichia coli; test: Resistance index, MIC for aminoglycosides-resistant Escherichia coli BL21 harboring pETSACG1 expressing APH(3')-3a enzyme to MIC for Escherichia coli BL21; type: functional; procedure, shortened: as §1
[11] = test system: Escherichia coli; test: Antibacterial activity against kanamycin-resistant Escherichia coli AG100B expressing aminoglycosides resistant APH(3')-1 enzyme by double-microdilution method; type: functional
[12] = test system: Staphylococcus aureus; test: Antibacterial activity against methicillin-resistant Staphylococcus aureus ATCC 43300 by double-microdilution method; type: functional
[13] = test system: Escherichia coli; test: Antibacterial activity against aminoglycosides-resistant Escherichia coli BL21 harboring pETSACG1 expressing APH(3')-3a enzyme by double-microdilution method; type: functional
[14] = test system: Bacillus subtilis; test: Antibacterial activity against aminoglycosides-susceptible Bacillus subtilis ATCC 6633 by double-microdilution method; type: functional
[15] = Inhibition of Escherichia coli topoisomerase 4 assessed as reduction in supercoiled pBR322 DNA relaxation activity after 30 mins by electrophoresis; settings: read-out: IC50
Procedure, shortened: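 E. coli TopoIV relaxation of supercoiled pBR322 in 40 mM HEPES-KOH pH 7.6 with 100 mM potassium glutamate, 10 mM Mg(OAc)₂, 10 mM DTT, 1 mM ATP and 50 µg/mL albumin. Incubated 37 °C for 30 min, stopped with EDTA, loading dye and chloroform/isoamyl alcohol, then run on 1% agarose. Supercoiled DNA percentage was quantified from gel images. IC50 is the 50% reduction versus drug-free control.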

[16] = Inhibition of Escherichia coli DNA gyrase assessed as reduction in relaxed pBR322 DNA supercoiling activity after 1 hr by electrophoresis; settings: read-out: IC50
Procedure, shortened: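 Supercoiling of relaxed pBR322 (12.5 ng/µL) by E. coli DNA gyrase in 35 mM Tris-Cl pH 7.5 with 24 mM KCl, 4 mM MgCl₂, 2 mM DTT, 1.8 mM spermidine, 1 mM ATP, 6.5% glycerol and 0.1 mg/mL BSA. Incubated 37 °C for 1 h, stopped with loading dye plus chloroform/isoamyl alcohol, and resolved on 1% agarose. IC50 is the concentration halving activity versus drug-free control.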

[17] = test system: Escherichia coli; test: Inhibition of protein synthesis in Escherichia coli S30 extracts assessed as luciferase activity after 1 hr by coupled transcription/translation assay; type: functional
Procedure, shortened: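 Coupled transcription/translation of the pBESTluc plasmid in E. coli S30 extract with varying compound concentrations, 37 °C for 60 min. Reactions were cooled on ice, diluted in Tris-phosphate pH 7.8 reagent, and luciferase luminescence was read immediately after substrate addition. IC50 came from concentration-response curves fitted to at least two independent experiments.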

Row | Compound | MIC [1] [µg/mL] | MIC [2] [µg/mL] | MIC [3] [µg/mL] | MIC [4] [µg/mL] | Ratio [5] | Ratio [6] | MIC [7] [µg/mL] | MIC [8] [µg/mL] | MIC [9] [µg/mL] | Ratio [10] | MIC [11] [µg/mL] | MIC [12] [µg/mL] | MIC [13] [µg/mL] | MIC [14] [µg/mL] | IC50 [15] [µM] | IC50 [16] [µM] | IC50 [17]
1 | NC[C@@H]1O[C@H](O[C@H]2[C@@H](O)[C@H](O[C@@H]3[C@@H](O)[C@H](N)C[C@H](N)[C@H]3O[C@H]3O[C@H](CN)[C@@H](O)[C@H](O)[C@H]3N)O[C@@H]2C(=O)NCc2cn(Cc3cccc(CN4CCN(c5cc6c(cc5F)c(=O)c(C(=O)O)cn6C5CC5)CC4)c3)nn2)[C@H](N)[C@@H](O)[C@@H]1O | 24 (≈ 21 µM) | 6 (≈ 5.25 µM) | 0.4 (≈ 0.35 µM) | 6 (≈ 5.25 µM) | 4 | 1 | 0.75 (≈ 0.657 µM) | 6 (≈ 5.25 µM) | 6 (≈ 5.25 µM) | 1 | 12 (≈ 10.5 µM) | 6 (≈ 5.25 µM) | 0.4 (≈ 0.35 µM) | 3 (≈ 2.63 µM) |  |  | 
2 | NC[C@@H]1O[C@H](O[C@H]2[C@@H](O)[C@H](O[C@@H]3[C@@H](O)[C@H](N)C[C@H](N)[C@H]3O[C@H]3O[C@H](CN)[C@@H](O)[C@H](O)[C@H]3N)O[C@@H]2C(=O)NCc2cn(CCCCCN3CCN(c4cc5c(cc4F)c(=O)c(C(=O)O)cn5C4CC4)CC3)nn2)[C@H](N)[C@@H](O)[C@@H]1O |  |  |  | 24 (≈ 21.7 µM) |  |  | 1.5 (≈ 1.35 µM) |  | 6 (≈ 5.41 µM) |  | 24 (≈ 21.7 µM) | 48 (≈ 43.3 µM) |  | 12 (≈ 10.8 µM) |  |  | 
3 | O=C(O)c1cn(C2CC2)c2cc(N3CCNCC3)c(F)cc2c1=O [CIPROFLOXACIN] |  |  | < 0.005 |  |  |  | < 0.005 |  |  |  |  | 0.2 (≈ 0.604 µM) |  | 0.02 (≈ 0.0604 µM) | 10.8 | 1.3 | Not Active
4 | NC[C@@H]1O[C@H](O[C@H]2[C@@H](O)[C@H](O[C@@H]3[C@@H](O)[C@H](N)C[C@H](N)[C@H]3O[C@H]3O[C@H](CN)[C@@H](O)[C@H](O)[C@H]3N)O[C@@H]2C(=O)NCc2cn(CCOCCN3CCN(c4cc5c(cc4F)c(=O)c(C(=O)O)cn5C4CC4)CC3)nn2)[C@H](N)[C@@H](O)[C@@H]1O |  |  |  | 12 (≈ 10.8 µM) |  |  | 1.5 (≈ 1.35 µM) |  | 6 (≈ 5.4 µM) |  | 12 (≈ 10.8 µM) | 24 (≈ 21.6 µM) |  | 12 (≈ 10.8 µM) |  |  | 
5 | NC[C@@H]1O[C@H](O[C@H]2[C@@H](O)[C@H](O[C@@H]3[C@@H](O)[C@H](N)C[C@H](N)[C@H]3O[C@H]3O[C@H](CN)[C@@H](O)[C@H](O)[C@H]3N)O[C@@H]2C(=O)Nc2ccc(-c3cn(CCCCCCN4CCN(c5cc6c(cc5F)c(=O)c(C(=O)O)cn6C5CC5)CC4)nn3)cc2)[C@H](N)[C@@H](O)[C@@H]1O |  |  |  | 6 (≈ 5.07 µM) |  |  | 1.5 (≈ 1.27 µM) |  | 6 (≈ 5.07 µM) |  | 12 (≈ 10.1 µM) | 48 (≈ 40.5 µM) |  | 12 (≈ 10.1 µM) |  |  | 
6 | NC[C@@H]1O[C@H](O[C@H]2[C@@H](O)[C@H](O[C@@H]3[C@@H](O)[C@H](N)C[C@H](N)[C@H]3O[C@H]3O[C@H](CN)[C@@H](O)[C@H](O)[C@H]3N)O[C@@H]2C(=O)NCc2cn(CCN3CCN(c4cc5c(cc4F)c(=O)c(C(=O)O)cn5C4CC4)CC3)nn2)[C@H](N)[C@@H](O)[C@@H]1O |  |  |  | 12 (≈ 11.3 µM) |  |  | 1.5 (≈ 1.41 µM) |  | 6 (≈ 5.63 µM) |  | 12 (≈ 11.3 µM) | 24 (≈ 22.5 µM) |  | 3 (≈ 2.81 µM) |  |  | 
7 | NC[C@@H]1O[C@H](O[C@H]2[C@@H](O)[C@H](O[C@@H]3[C@@H](O)[C@H](N)C[C@H](N)[C@H]3O[C@H]3O[C@H](CN)[C@@H](O)[C@H](O)[C@H]3N)O[C@@H]2C(=O)Nc2ccc(-c3cn(CCN4CCN(c5cc6c(cc5F)c(=O)c(C(=O)O)cn6C5CC5)CC4)nn3)cc2)[C@H](N)[C@@H](O)[C@@H]1O |  |  |  | 12 (≈ 10.6 µM) |  |  | 0.75 (≈ 0.665 µM) |  | 6 (≈ 5.32 µM) |  | 24 (≈ 21.3 µM) | 48 (≈ 42.5 µM) |  | 6 (≈ 5.32 µM) |  |  | 
8 | NC[C@@H]1O[C@H](O[C@H]2[C@@H](O)[C@H](O[C@@H]3[C@@H](O)[C@H](N)C[C@H](N)[C@H]3O[C@H]3O[C@H](CN)[C@@H](O)[C@H](O)[C@H]3N)O[C@@H]2C(=O)Nc2ccc(-c3cn(CCCN4CCN(c5cc6c(cc5F)c(=O)c(C(=O)O)cn6C5CC5)CC4)nn3)cc2)[C@H](N)[C@@H](O)[C@@H]1O |  |  |  | 6 (≈ 5.25 µM) |  |  | 1.5 (≈ 1.31 µM) |  | 3 (≈ 2.63 µM) |  | 12 (≈ 10.5 µM) | 48 (≈ 42 µM) |  | 6 (≈ 5.25 µM) |  |  | 
